The list is not random: actives were taken first. Their share in the collection is about 1.8%.
LEDGF integ inh – blocks HIV-1 LEDGF/p75-dependent DNA integration | inhibition, % at 3.7 µM | 370,000 compounds, 0.64% hits | TR-FRET IN-LEDGF/p75 DNA integration, Eu/Cy5;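 active = inhibition above the screen-wide mean plus 3 SD, cut at about 13% in these data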;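 also: signal is the Cy5 over europium emission ratio at 671 and 618 nm; 0% = plate median of compound wells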
Casp6 inh – blocks human caspase-6 cleavage activity. P55212. purified caspase-6, Z-VEID-R110 cleavage fluorescence. inhibition, % at 12.5 µM. 350,000 compounds, 0.53% hits. AID 686996;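 active = mean inhibition across replicates at least about 35%, with every replicate also reaching that limit, limit read from the data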;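 also: 0% = median of neutral control wells and 100% = no fluorescence left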
MBD2 DNA inh – MBD2-methylated oligo binding inhibition. Q9UBB5. TR-FRET, MBD2 binding to methylated oligonucleotide. inhibition, % at 4.4 µM. 370,000 compounds, 0.31% hits; in the data active = inhibition above about 13%
Target sequence (Q9UBB5 whole entry, looked up): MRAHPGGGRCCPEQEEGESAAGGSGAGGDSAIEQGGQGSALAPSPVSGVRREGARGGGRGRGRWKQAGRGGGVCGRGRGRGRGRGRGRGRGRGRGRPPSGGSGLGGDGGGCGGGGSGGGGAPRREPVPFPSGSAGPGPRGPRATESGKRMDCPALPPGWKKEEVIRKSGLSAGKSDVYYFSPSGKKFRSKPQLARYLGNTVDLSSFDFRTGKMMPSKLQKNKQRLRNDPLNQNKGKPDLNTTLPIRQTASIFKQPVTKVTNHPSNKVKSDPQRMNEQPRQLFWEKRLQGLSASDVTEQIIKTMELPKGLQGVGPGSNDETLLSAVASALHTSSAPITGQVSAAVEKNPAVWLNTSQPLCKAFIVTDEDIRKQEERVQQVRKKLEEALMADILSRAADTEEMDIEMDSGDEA
UHRF1 MBD2 ctr – blocks human UHRF1 binding to methylated DNA; Q96T88; UHRF1 binding to methylated oligo, TR-FRET; inhibition, % at 4.4 µM; 370,000 compounds, 0.75% hits; AID 687016; in the data active = inhibition above about 21%;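 also: UHRF1 SRA domain binding a hemimethylated CpG hairpin DNA probe; 0% = median of test compound wells and 100% = reference inhibitor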
TDP2 absorb – blocks human TDP2 phosphodiesterase activity. O95551. recombinant TDP2, T5PNP hydrolysis, p-nitrophenol absorbance 415 nm. inhibition, % at 12.8 µM. 370,000 compounds, 0.34% hits;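 active = inhibition above the mean of all tested compounds plus 3 SD, set per campaign, cut at about 25% in these data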;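 also: 0% = DMSO with enzyme and 100% = buffer with substrate but no TDP2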
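System – recombinant human TDP2 · Amount – 120 nM TDP2 per well · Buffer or medium – Mg2+-containing Tris-HCl buffer, pH 7.5 · Reagent – T5PNP substrate, 5 mM · Dosing – 12.8 µM single point, 1% DMSO · Incubation – 2 h at 37 °C · Measured by – epi absorbance · Read-out basis – percent inhibition · Benchmarks – high control without enzyme, low control DMSO plus TDP2 · Repeats – singlicate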
NSD2 inh – blocks human histone methyltransferase NSD2. AID 743445. 310,000 compounds, 0.54% hits. inhibition, % at 12.5 µM. NSD2 peptide methylation, AlphaScreen, 120 min; in the data active = inhibition above about 50%
UHRF1 DNA bind – UHRF1 methyl-oligo binding inhibition as MBD2 counter-screen; inhibition, % at 4.4 µM; shares compounds with MBD2 DNA inh; 1,000 compounds, 25% hits; UHRF1 binding to methylated oligonucleotide, TR-FRET; AID 720530; in the data active = inhibition above about 21%;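 also: UHRF1 SRA domain binding a labeled hemimethylated CpG hairpin DNA; 0% = vehicle only and 100% = reference inhibitor with vehicle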
MBD2 confirm – MBD2-DBD methyl-DNA binding inhibition, TR-FRET confirmation | shares compounds with MBD2 DNA inh | TR-FRET MBD2-DBD binding to methylated oligonucleotide | inhibition, % at 4.4 µM | 1,000 compounds, 26% hits | AID 720531
CASP1 counter – caspase-1 (human) inhibition counter-screen; purified caspase-1, Z-YVAD-R110 cleavage fluorescence; shares compounds with Casp6 inh; 100 tested, under 10 active; activity change, negative = inhibition, % at 35 µM; AID 743289;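 active = compounds lowering fluorescence whose fitted half-maximal concentration is no more than twice their top tested dose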
TDP2 inh conf – confirmation of human TDP2 inhibitors; shares compounds with TDP2 absorb; recombinant human TDP2, absorbance read-out; inhibition, % at 12.8 µM; 1,100 compounds, 22% hits; AID 743263; in the data active = inhibition above about 25%;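 also: 0% = vehicle with enzyme and 100% = no enzyme buffer only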
IN multimer up – counter-screen for LEDGF/p75 integration inhibitors: HIV-1 integrase multimerization activators. TR-FRET HIV-1 integrase multimerization, biochemical. 2,000 compounds, 17% hits. activation, % at 7.7 µM. shares compounds with LEDGF integ inh; in the data active = activation above about 8.9%
TRFRET interf – optically interferes with TR-FRET readout in LEDGF counter-screen; shares compounds with LEDGF integ inh; TR-FRET optical interference counterscreen, HIV-1 IN multimerization; inhibition, % at 7.7 µM; 2,000 tested, under 10 active;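 active = inhibition above the mean over all tested compounds plus 3 SD, which no compound reached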;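 also: 0% = integrase with antibodies and DMSO and 100% = antibodies without integrase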
LEDGF integ conf – confirmation of HIV-1 LEDGF/p75-dependent integration inhibitors; shares compounds with LEDGF integ inh; 2,000 compounds, 36% hits; inhibition, % at 3.7 µM; TR-FRET LEDGF/p75-dependent HIV-1 integration, biochemical; AID 1053136
Starred values were filed as active, the others as inactive; · = no result shown. Rule as the data show it, unless noted: active = inhibition above about 14%; inactive = the rest.

SMILES | LEDGF integ inh | Casp6 inh | MBD2 DNA inh | UHRF1 MBD2 ctr | TDP2 absorb | NSD2 inh | UHRF1 DNA bind | MBD2 confirm | CASP1 counter | others
COc1ccc(C(=O)OCC(=O)Nc2ncc([N+](=O)[O-])s2)cc1OC | 8 | 57* | 0 | 11 | -11 | -2 | · | · | -2
O=C1O[C@H](c2ccccc2)[C@H](c2ccccc2)N2[C@H]1[C@@H](C(=O)NC[C@H](O)c1ccccc1)[C@]1(C(=O)Nc3ccc(C#CCCO)cc31)[C@H]2c1ccc(OCCO)cc1 | · | 1 | · | · | · | · | · | · | ·
O=c1oc2ccccc2c2oc3cc(O)c(O)cc3c12 | 5 | 44* | -4 | -10 | -13 | · | · | · | 0
Nc1cc2nn(-c3ccccc3)nc2cc1Cl | 48* | 98* | -12 | 0 | 70* | 52* | · | · | 2 | TDP2 inh conf=47*
O=C(O)c1cccc(Sc2ccc(Br)cc2C(=O)O)c1 | -1 | -1 | -3 | 0 | 12 | · | · | · | ·
C[C@H](CO)N1C[C@H](C)[C@H](CN(C)S(C)(=O)=O)OCCCC[C@H](C)Oc2ccc(NC(=O)Cc3ccccc3)cc2C1=O | · | 1 | · | · | · | · | · | · | ·
CCCn1nc2cc(C(=O)NCc3ccc(OC)cc3)ccc2c1OCC | 12 | 4 | 14* | 29* | 38* | · | 6 | 4 | · | TDP2 inh conf=-3
O=C(CN1CCN(S(=O)(=O)c2ccccc2F)CC1)Nc1ccnn1C1CCCC1 | -8 | 0 | 3 | 0 | 5 | 19 | · | · | ·
CCCSC1=N/C(=C\c2ccc([N+](=O)[O-])o2)C(=O)S1 | 35* | 75* | 19* | 52* | 9 | 35 | 21* | 4 | -9
O=c1oc(-c2ccccc2)nc2sc3c(c12)CCC3 | 11 | 72* | 18* | 46* | 10 | 16 | 26* | 15* | -4
NN1C(=O)/C(=C\c2ccco2)SC1=S | 55* | 70* | 17* | 63* | 14 | 0 | 3 | 0 | · | IN multimer up=3;TRFRET interf=-17;LEDGF integ conf=10
CCCNC(=O)C[C@H]1CC[C@@H]2[C@@H](COc3ccc(NC(=O)c4ccccc4)cc3C(=O)N2C)O1 | · | 1 | · | · | · | · | · | · | ·
Cc1c(NC(=O)/C(C#N)=C/c2ccc(-c3cc(Cl)ccc3Cl)o2)c(=O)n(-c2ccccc2)n1C | 1 | · | -3 | -2 | -2 | 2 | · | · | ·
CCCCN(C(=O)c1cccc(-n2cccc2)c1)c1c(N)n(Cc2ccccc2)c(=O)[nH]c1=O | 1 | 57* | 18* | 33* | 14 | 0 | 43* | 35* | -1
Cc1ccc(C)c(NC(=O)CN(C)C(=O)c2cccc(-n3cccc3)c2)c1 | 1 | 59* | 22* | 36* | 7 | 12 | 43* | 33* | -1
COc1ccc(CN(C)C[C@H]2OCCCC[C@@H](C)Oc3ccc(N(C)C)cc3C(=O)N([C@H](C)CO)C[C@@H]2C)cc1 | · | -1 | · | · | · | · | · | · | ·
